ChEMBL document CHEMBL4359878, “Discovery of 4-piperazinyl-2-aminopyrimidine derivatives as dual inhibitors of JAK2 and FLT3” (Eur J Med Chem, 2019)

What was measured:
[1] = test system: HEL; experiment: Antiproliferative activity against human HEL cells assessed as growth inhibition after 72 hrs by CCK-8 assay; type: functional
In short: (§1)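 CCK-8 viability readout. Cells were cultured in RPMI 1640 with 10% FBS and 1% penicillin/streptomycin and seeded at 3000 (HEL), 5000 (MV4-11) or 3000 (HL60) cells/well. Increasing compound concentrations were applied for 72 h, then CCK-8 was added for a further 3 h and absorbance read at 450 nm. Inhibition = (1−A_sample/A_control)×100, normalized to DMSO controls. Value is the mean of three independent measurements, obtained by curve fitting.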

[2] = molecular target: T1, Tyrosine-protein kinase JAK2 (Homo sapiens, UniProt O60674); experiment: Inhibition of N-terminal His-tagged human JAK2 catalytic domain (826 to 1132 resiudes) expressed in baculovirus expression system at 100 nM using FAM-labeled peptide as substrate preincubated for 10 mins followed by substrate addition measured after 1 hr in presence of ATP by mobility shift assay relative to control
In short: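 Single-concentration (100 nM) percent inhibition in the mobility-shift JAK2 assay. Enzyme was preincubated with compound for 10 min at room temperature in HEPES pH 7.5/Brij-35 buffer. FAM-peptide and ATP were then added and the reaction run for 1 h at 28 °C before EDTA stop. Inhibition = (max−conversion)/(max−min)×100. Each compound was tested at least twice and the values averaged.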

[3] = molecular target: Receptor-type tyrosine-protein kinase FLT3 (Homo sapiens) (UniProt P36888); details: at 100 nM
[4] = molecular target: T1, Tyrosine-protein kinase JAK2; experiment: Inhibition of N-terminal His-tagged human JAK2 catalytic domain (826 to 1132 resiudes) expressed in baculovirus expression system using FAM-labeled peptide as substrate preincubated for 10 mins followed by substrate addition measured after 1 hr in presence of ATP by mobility shift assay
In short: (§2)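 Caliper mobility-shift assay with recombinant kinase in 50 mM HEPES pH 7.5, 0.0015% Brij-35. Compound was diluted from DMSO and preincubated with enzyme for 10 min at room temperature. FAM-labeled peptide plus ATP was then added and the reaction run for 1 h at 28 °C. It was stopped with an EDTA (50 mM) buffer. Conversion gave percent inhibition relative to max/min controls, and IC50 came from a four-parameter Hill fit. Duplicate wells were used.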

[5] = test system: MV4-11; experiment: Antiproliferative activity against human MV4-11 cells assessed as growth inhibition after 72 hrs by CCK-8 assay; type: functional; details: MV4-11, 72 h; in short: as §1
[6] = molecular target: T2, Receptor-type tyrosine-protein kinase FLT3 (Homo sapiens, UniProt P36888); experiment: Inhibition of N-terminal GST-tagged human FLT3 cytoplasmic domain (564 to 993 residues) expressed in baculovirus expression system musing FAM-labeled peptide as substrate preincubated for 10 mins followed by substrate addition measured after 1 hr in presence of ATP by mobility shift assay; in short: as §2
T2 sequence (P36888 whole entry): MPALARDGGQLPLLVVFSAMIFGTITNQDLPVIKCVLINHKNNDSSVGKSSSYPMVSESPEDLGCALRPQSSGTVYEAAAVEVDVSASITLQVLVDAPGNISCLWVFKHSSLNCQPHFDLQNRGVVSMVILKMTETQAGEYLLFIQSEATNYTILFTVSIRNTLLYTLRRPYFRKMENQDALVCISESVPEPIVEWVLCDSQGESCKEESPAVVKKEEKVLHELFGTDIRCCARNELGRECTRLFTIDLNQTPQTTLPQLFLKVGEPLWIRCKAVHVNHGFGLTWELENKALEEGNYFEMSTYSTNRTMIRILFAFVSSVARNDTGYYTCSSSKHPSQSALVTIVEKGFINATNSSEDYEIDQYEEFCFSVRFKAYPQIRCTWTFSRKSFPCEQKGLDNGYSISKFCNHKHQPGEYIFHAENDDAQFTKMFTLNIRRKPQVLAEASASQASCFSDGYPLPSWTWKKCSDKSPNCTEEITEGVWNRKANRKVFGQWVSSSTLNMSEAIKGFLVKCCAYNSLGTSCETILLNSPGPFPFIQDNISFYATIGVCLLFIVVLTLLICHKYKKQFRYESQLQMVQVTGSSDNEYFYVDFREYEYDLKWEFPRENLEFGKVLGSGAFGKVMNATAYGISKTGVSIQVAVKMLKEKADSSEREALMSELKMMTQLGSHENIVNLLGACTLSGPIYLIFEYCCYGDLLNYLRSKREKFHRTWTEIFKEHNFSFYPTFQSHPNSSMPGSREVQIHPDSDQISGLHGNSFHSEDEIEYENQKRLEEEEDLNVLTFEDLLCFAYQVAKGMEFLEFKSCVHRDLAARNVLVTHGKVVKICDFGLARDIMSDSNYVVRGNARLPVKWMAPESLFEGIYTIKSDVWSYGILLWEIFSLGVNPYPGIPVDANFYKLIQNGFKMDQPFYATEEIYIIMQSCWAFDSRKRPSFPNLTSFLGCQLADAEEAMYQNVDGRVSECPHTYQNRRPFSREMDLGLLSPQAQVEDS

[7] = test system: HL-60; experiment: Antiproliferative activity against human HL60 cells assessed as growth inhibition after 72 hrs by CCK-8 assay; type: functional; details: HL-60, 72 h; in short: as §1

T1 sequence (O60674 whole entry, the tested form may be a part): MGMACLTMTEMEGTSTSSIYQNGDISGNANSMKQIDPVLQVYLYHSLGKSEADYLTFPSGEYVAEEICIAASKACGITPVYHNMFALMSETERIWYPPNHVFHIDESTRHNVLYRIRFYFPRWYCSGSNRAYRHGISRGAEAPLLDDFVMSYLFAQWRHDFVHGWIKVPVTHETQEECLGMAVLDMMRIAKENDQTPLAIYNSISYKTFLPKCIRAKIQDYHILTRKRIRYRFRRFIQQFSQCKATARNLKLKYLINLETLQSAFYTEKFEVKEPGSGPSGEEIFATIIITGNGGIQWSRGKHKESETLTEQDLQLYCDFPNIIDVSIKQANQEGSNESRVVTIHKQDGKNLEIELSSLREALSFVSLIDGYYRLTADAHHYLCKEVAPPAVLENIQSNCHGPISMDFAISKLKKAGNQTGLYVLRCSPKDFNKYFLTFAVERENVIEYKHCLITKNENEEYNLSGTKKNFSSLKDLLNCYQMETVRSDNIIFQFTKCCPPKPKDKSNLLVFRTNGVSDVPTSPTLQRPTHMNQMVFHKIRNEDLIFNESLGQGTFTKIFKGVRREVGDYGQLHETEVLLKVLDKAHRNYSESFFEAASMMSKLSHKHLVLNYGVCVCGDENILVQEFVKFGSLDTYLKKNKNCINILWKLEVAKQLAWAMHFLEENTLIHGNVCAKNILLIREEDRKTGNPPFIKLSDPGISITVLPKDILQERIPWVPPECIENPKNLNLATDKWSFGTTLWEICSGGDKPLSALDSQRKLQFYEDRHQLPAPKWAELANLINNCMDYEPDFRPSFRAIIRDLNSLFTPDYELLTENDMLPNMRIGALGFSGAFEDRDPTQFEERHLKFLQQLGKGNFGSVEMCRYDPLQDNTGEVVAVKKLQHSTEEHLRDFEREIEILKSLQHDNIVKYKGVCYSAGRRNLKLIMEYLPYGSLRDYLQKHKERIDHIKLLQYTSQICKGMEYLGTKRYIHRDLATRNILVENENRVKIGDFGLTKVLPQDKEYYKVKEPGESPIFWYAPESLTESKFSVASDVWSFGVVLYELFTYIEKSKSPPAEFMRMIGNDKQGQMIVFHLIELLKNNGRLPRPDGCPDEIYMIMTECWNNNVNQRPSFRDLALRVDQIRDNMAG

CC(=O)c1ccc(NC(=O)N2CCN(c3ccnc(Nc4ccc(OCCN5CCCC5)cc4)n3)CC2)cc1
GI50 [1]: 30.3 µM | inhibition [2]: 45% | inhibition [3]: 69%

O=C(Nc1ccccc1C(F)(F)F)N1CCN(c2ccnc(Nc3ccc(N4CCOCC4)cc3)n2)CC1
inhibition [2]: 21.8% | inhibition [3]: 15%

CN1CCN(c2ccc(Nc3nccc(N4CCN(C(=O)Nc5ccc(S(N)(=O)=O)cc5)CC4)n3)cc2)CC1
GI50 [1]: > 50 µM | inhibition [2]: 76% | inhibition [3]: 86%

N#Cc1ccc(NC(=O)N2CCN(c3ccnc(Nc4ccc(N5CCOCC5)cc4)n3)CC2)cc1
inhibition [2]: 78% | inhibition [3]: 70.8%

CN1CCN(c2ccc(Nc3nccc(N4CCN(C(=O)Nc5ccc(C(N)=O)cc5)CC4)n3)cc2)CC1
GI50 [1]: > 50 µM | inhibition [2]: 84% | inhibition [3]: 85%

O=C(Nc1ccc(F)cc1)N1CCN(c2ccnc(Nc3ccc(N4CCOCC4)cc3)n2)CC1
inhibition [2]: 54.8% | inhibition [3]: 27.8%

CC(=O)c1ccc(NC(=O)N2CCN(c3ccnc(Nc4ccc(N5CCN(C)CC5)cc4)n3)CC2)cc1
GI50 [1]: 14.1 µM | IC50 [4]: 0.0138 µM | inhibition [2]: 80.8% | GI50 [5]: 32 µM | inhibition [3]: 87.5% | IC50 [6]: 0.012 µM | GI50 [7]: 46.4 µM

CC(=O)c1ccc(NC(=O)N2CCN(c3ccnc(Nc4ccc(N5CCC(C)CC5)cc4)n3)CC2)cc1
GI50 [1]: 26.4 µM | inhibition [2]: 53% | inhibition [3]: 54%

CS(=O)(=O)c1ccc(NC(=O)N2CCN(c3ccnc(Nc4ccc(N5CCOCC5)cc4)n3)CC2)cc1
inhibition [2]: 75.8% | inhibition [3]: 53.9%

NC(=O)c1cccc(NC(=O)N2CCN(c3ccnc(Nc4ccc(N5CCOCC5)cc4)n3)CC2)c1
inhibition [2]: 74% | inhibition [3]: 39.8%

O=C(Nc1ccc([N+](=O)[O-])cc1)N1CCN(c2ccnc(Nc3ccc(N4CCOCC4)cc3)n2)CC1
inhibition [2]: 79.3% | inhibition [3]: 84.4%

N#CCNC(=O)c1ccc(-c2ccnc(Nc3ccc(N4CCOCC4)cc3)n2)cc1
inhibition [2]: 94.7%

NC(=O)c1ccccc1NC(=O)N1CCN(c2ccnc(Nc3ccc(N4CCOCC4)cc3)n2)CC1
inhibition [2]: 9.5% | inhibition [3]: 12.5%

NS(=O)(=O)c1ccc(NC(=O)N2CCN(c3ccnc(Nc4ccc(OCCN5CCCC5)cc4)n3)CC2)cc1
GI50 [1]: > 50 µM | inhibition [2]: 59% | inhibition [3]: 82%

CNC(=O)c1ccc(NC(=O)N2CCN(c3ccnc(Nc4ccc(N5CCOCC5)cc4)n3)CC2)cc1
inhibition [2]: 68.1% | inhibition [3]: 35.8%

CC(=O)c1ccc(NC(=O)N2CCN(c3ccnc(Nc4ccc(OCCCN5CCCC5)cc4)n3)CC2)cc1
GI50 [1]: 3.3 µM | IC50 [4]: 0.065 µM | inhibition [2]: 60.7% | GI50 [5]: 11 µM | inhibition [3]: 83.2% | IC50 [6]: 0.013 µM | GI50 [7]: 29.4 µM

CC(=O)c1ccc(NC(=O)N2CCN(c3ccnc(Nc4ccc(OCCCN5CCOCC5)cc4)n3)CC2)cc1
GI50 [1]: 10.7 µM | inhibition [2]: 60.9% | inhibition [3]: 70.9%

O=C(Nc1ccc(C(F)(F)F)cc1)N1CCN(c2ccnc(Nc3ccc(N4CCOCC4)cc3)n2)CC1
inhibition [2]: 35.2% | inhibition [3]: 36.5%

O=C(Nc1ccccc1)N1CCN(c2ccnc(Nc3ccc(N4CCOCC4)cc3)n2)CC1
inhibition [2]: 53.7% | inhibition [3]: 27.8%

O=C(Nc1cccc(C(F)(F)F)c1)N1CCN(c2ccnc(Nc3ccc(N4CCOCC4)cc3)n2)CC1
inhibition [2]: 35.2% | inhibition [3]: 36.5%

CCc1ccc(NC(=O)N2CCN(c3ccnc(Nc4ccc(N5CCOCC5)cc4)n3)CC2)cc1
inhibition [2]: 53.3% | inhibition [3]: 27.4%

CC(C)Oc1ccc(NC(=O)N2CCN(c3ccnc(Nc4ccc(N5CCOCC5)cc4)n3)CC2)cc1
inhibition [2]: 11.1% | inhibition [3]: 22.9%

NC(=O)c1ccc(NC(=O)N2CCN(c3ccnc(Nc4ccc(OCCN5CCCC5)cc4)n3)CC2)cc1
GI50 [1]: > 50 µM | inhibition [2]: 53% | inhibition [3]: 74%

NC(=O)c1ccc(NC(=O)N2CCN(c3ccnc(Nc4ccc(N5CCOCC5)cc4)n3)CC2)cc1
GI50 [1]: > 50 µM | IC50 [4]: 0.011 µM | inhibition [2]: 86.3% | GI50 [5]: > 50 µM | inhibition [3]: 81.1% | IC50 [6]: 0.021 µM | GI50 [7]: > 50 µM

CC(=O)c1ccc(NC(=O)N2CCN(c3ccnc(Nc4ccc(OCCN5CCOCC5)cc4)n3)CC2)cc1
GI50 [1]: 8.9 µM | inhibition [2]: 61.7% | inhibition [3]: 70.6%

N#Cc1cccc(NC(=O)N2CCN(c3ccnc(Nc4ccc(N5CCOCC5)cc4)n3)CC2)c1
inhibition [2]: 8.1% | inhibition [3]: 15.9%

CC(=O)c1ccc(NC(=O)N2CCN(c3ccnc(Nc4ccc(N5CCSCC5)cc4)n3)CC2)cc1
GI50 [1]: 4.7 µM | IC50 [4]: 0.0298 µM | inhibition [2]: 73.9% | GI50 [5]: 17.8 µM | inhibition [3]: 77.6% | IC50 [6]: 0.04 µM | GI50 [7]: > 50 µM

COc1ccc(NC(=O)N2CCN(c3ccnc(Nc4ccc(N5CCOCC5)cc4)n3)CC2)cc1
inhibition [2]: 48.7% | inhibition [3]: 21.7%

CC(=O)c1cccc(NC(=O)N2CCN(c3ccnc(Nc4ccc(N5CCOCC5)cc4)n3)CC2)c1
inhibition [2]: 2% | inhibition [3]: 3.3%

C1=N/C2=N/c3ccc(OCCN4CCCC4)c(c3)COC/C=C/COCc3cccc(c3)C(=C1)N2 [PACRITINIB]
GI50 [1]: 1.1 µM | inhibition [2]: 92% | GI50 [5]: 1.6 µM | GI50 [7]: 1.4 µM

CCN(CC)c1ccc(NC(=O)N2CCN(c3ccnc(Nc4ccc(N5CCOCC5)cc4)n3)CC2)cc1
inhibition [2]: 41.2% | inhibition [3]: 0%

O=C(Nc1ccc(C(=O)N2CCOCC2)cc1)N1CCN(c2ccnc(Nc3ccc(N4CCOCC4)cc3)n2)CC1
inhibition [2]: 20% | inhibition [3]: 17.2%

COC(=O)c1ccc(NC(=O)N2CCN(c3ccnc(Nc4ccc(N5CCOCC5)cc4)n3)CC2)cc1
inhibition [2]: 64.4% | inhibition [3]: 62.8%

NS(=O)(=O)c1ccc(NC(=O)N2CCN(c3ccnc(Nc4ccc(N5CCOCC5)cc4)n3)CC2)cc1
GI50 [1]: > 50 µM | IC50 [4]: 0.0093 µM | inhibition [2]: 86% | GI50 [5]: > 50 µM | inhibition [3]: 79.7% | IC50 [6]: 0.03 µM | GI50 [7]: > 50 µM

COC(=O)CNC(=O)c1ccc(NC(=O)N2CCN(c3ccnc(Nc4ccc(N5CCOCC5)cc4)n3)CC2)cc1
inhibition [2]: 40.6% | inhibition [3]: 33.1%

CC(=O)c1ccccc1NC(=O)N1CCN(c2ccnc(Nc3ccc(N4CCOCC4)cc3)n2)CC1
inhibition [2]: 18.9% | inhibition [3]: 13.8%
